Measured values published in ChEMBL document CHEMBL4265975, “Synthesis, biological evaluation and molecular modeling of a novel series of fused 1,2,3-triazoles as potential anti-coronavirus agents” (Bioorg Med Chem Lett, 2018).

Experiments:
[1] = Selectivity index, ratio of MCC for HEL cells to EC50 for Human coronavirus 229E infected in HEL cells; type: toxicity, cell-based; conditions: read-out: Selectivity Index
Summary of the method: (§1)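 SI is MCC divided by EC50. […] MCC was measured in parallel on HEL cells seeded at 5 x 10^3 cells/well, as the lowest concentration causing microscopically visible alteration of cell morphology. The top concentration tested was 100 µM.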

[2] = Selectivity index, ratio of MCC for HEL cells to EC50 for Human adenovirus 2 infected in HEL cells; type: toxicity, cell-based; conditions: read-out: Selectivity Index; summary of the method: as §1
Human alphaherpesvirus 2 = assay: Antiviral activity against Human herpesvirus 2 strain G infected in human HEL cells assessed as inhibition of virus-induced cytopathic effect after 3 days by microscopic method; type: functional, organism-based; conditions: Human alphaherpesvirus 2, strain G, 72 h
[3] = Selectivity index, ratio of MCC for HEL cells to EC50 for Vaccinia virus infected in HEL cells; type: toxicity, cell-based; conditions: human, read-out: Selectivity Index; summary of the method: as §1
[4] = Selectivity index, ratio of MCC for HEL cells to EC50 for Herpes simplex virus 1 KOS infected in HEL cells; type: toxicity, cell-based; conditions: human, read-out: Selectivity Index; summary of the method: as §1
[5] = Cytotoxicity against HEL cells assessed as alteration in cell morphology after 3 days by microscopic method; type: cell-based; conditions: human
Summary of the method: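 HEL cells were seeded at 5 x 10^3 cells/well and exposed to graded compound concentrations, up to 100 μM, in parallel with the antiviral assay. Cell morphology was examined by light microscopy. MCC is the minimum concentration causing a microscopically detectable alteration of normal cell morphology.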

[6] = Selectivity index, ratio of MCC for HEL cells to EC50 for acyclovir-resistant TK-defecient Herpes simplex virus 1 KOS infected in HEL cells; type: toxicity, cell-based; conditions: human, read-out: Selectivity Index; summary of the method: as §1
Human alphaherpesvirus 1 [7] = assay: Antiviral activity against acyclovir-resistant TK-defecient Herpes simplex virus 1 KOS infected in human HEL cells assessed as inhibition of virus-induced cytopathic effect after 3 days by microscopic method; type: functional, organism-based; conditions: Human alphaherpesvirus 1, KOS, 72 h
Human alphaherpesvirus 1 [8] = assay: Antiviral activity against Herpes simplex virus 1 KOS infected in human HEL cells assessed as inhibition of virus-induced cytopathic effect after 3 days by microscopic method; type: functional, organism-based; conditions: Human alphaherpesvirus 1, KOS, 72 h
[9] = Selectivity index, ratio of MCC for HEL cells to EC50 for Herpes simplex virus 2 strain G infected in HEL cells; type: toxicity, cell-based; conditions: human, read-out: Selectivity Index; summary of the method: as §1
Vaccinia virus = assay: Antiviral activity against Vaccinia virus infected in human HEL cells assessed as inhibition of virus-induced cytopathic effect after 3 days by microscopic method; type: functional, organism-based; conditions: Orthopoxvirus vaccinia, 72 h
Human coronavirus 229E = assay: Antiviral activity against Human coronavirus 229E infected in HEL cells assessed as reduction in virus-induced pathogenicity after 3 days by microscopic method; type: functional, organism-based; conditions: 72 h
Human adenovirus 2 = assay: Antiviral activity against Human adenovirus 2 infected in human HEL cells assessed as inhibition of virus-induced cytopathic effect after 3 days by microscopic method; type: functional, organism-based; conditions: Human mastadenovirus C, 72 h
Summary of the method: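 HEL cells were infected with adenovirus 2 for 2 h. Residual virus was then removed and the cells were incubated with medium containing graded compound concentrations for 3 days at 37°C. Virus-induced cytopathogenicity was scored microscopically.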

Compound	selectivity ratio [1]	selectivity ratio [2]	EC50 (Human alphaherpesvirus 2) [µM]	selectivity ratio [3]	selectivity ratio [4]	MCC at 72 h [5] [µM]	selectivity ratio [6]	EC50 (Human alphaherpesvirus 1 [7]) [µM]	EC50 (Human alphaherpesvirus 1 [8]) [µM]	selectivity ratio [9]	EC50 (Vaccinia virus) [µM]	EC50 (Human coronavirus 229E) [µM]	EC50 (Human adenovirus 2) [µM]
COc1ccc(CCn2nnc3c2CCN(c2ccc(C(F)(F)F)cc2)C3)cc1	> 8	> 8	> 100	> 8	> 8	> 100	> 8	> 100	> 100	> 8	> 100	8.9	> 100
CCCCCCn1nnc2c1CCN(c1ccc(F)cc1)C2	> 8	> 8	> 100	> 8	> 8	> 100	> 8	> 100	> 100	> 8	> 100	> 100	> 100
Fc1ccc(N2CCc3c(nnn3CC(c3ccccc3)c3ccccc3)C2)cc1	> 8	> 8	> 100	> 8	> 8	≥ 100	> 8	> 100	> 100	> 8	> 100	> 100	> 100
CCOC(=O)C1(Cc2ccccc2)CN(c2ccccc2)Cc2nnn(Cc3c(F)cccc3Cl)c21 (configuration not stated)	> 8	> 8	> 100	> 8	> 8	> 100	> 8	> 100	> 100	> 8	> 100	> 100	> 100
CCOC(=O)C1(Cc2ccccc2)CN(c2ccccc2)Cc2nnn(Cc3cc(OC)c(OC)c(OC)c3)c21 (configuration not stated)	> 8	> 8	> 100	> 8	> 8	≥ 100	> 8	> 100	> 100	> 8	> 100	> 100	> 100
CCOC(=O)C1(Cc2ccccc2)CN(c2ccccc2)Cc2nnn(Cc3cccc(Cl)c3)c21 (configuration not stated)	> 8	> 8	> 100	> 8	> 8	> 100	> 8	> 100	> 100	> 8	> 100	> 100	> 100
COc1ccccc1CCn1nnc2c1CCN(c1ccc(C(F)(F)F)cc1)C2	> 8	> 8	> 100	> 8	> 8	> 100	> 8	> 100	> 100	> 8	> 100	> 100	> 100
Fc1ccc(Cn2nnc3c2CCN(c2ccc(C(F)(F)F)cc2)C3)cc1	> 8	> 8	> 100	> 8	> 8	100	> 8	> 100	> 100	> 8	> 100	> 100	> 100
Fc1cccc(Cn2nnc3c2CCN(c2ccc(C(F)(F)F)cc2)C3)c1	> 8	> 8	> 100	> 8	> 8	100	> 8	> 100	> 100	> 8	> 100	12	> 100
